Assay results: ChEMBL document CHEMBL4823286, “Synthesis and evaluation of novel 2,4-diaminopyrimidines bearing a sulfoxide moiety as anaplastic lymphoma kinase (ALK) inhibition agents” (Bioorg Med Chem Lett, 2021)

What was measured:
BaF3 = test: Antiproliferative activity against mouse BaF3 cells overexpressing ALK assessed as inhibition of cell proliferation measured by CCK8 assay; assay type: functional, cell-based
Summary of the method: (§1)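 Cell proliferation inhibition; IC50 given as mean ± SD of three independent experiments.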

NCI-H2228 = test: Antiproliferative activity against human NCI-H2228 cells assessed as inhibition of cell proliferation measured by CCK8 assay; assay type: functional, cell-based; summary of the method: as §1

SMILES	IC50 (BaF3) [µM]	IC50 (NCI-H2228) [µM]
CC[S+]([O-])c1cc(Cl)ccc1Nc1nc(Nc2ccc(N3CCN(C)CC3)cc2OC)ncc1Cl (centres undefined)	0.128	0.134
Cc1cc(Nc2ncc(Cl)c(Nc3ccccc3S(=O)(=O)C(C)C)n2)c(OC(C)C)cc1C1CCNCC1 [CERITINIB]	0.00711	0.0221
